Assay results from ChEMBL document CHEMBL4665664, “Discovery of Orally Active Hydroxyethylamine Based SPPL2a Inhibitors” (ACS Med Chem Lett, 2019).
Values after ≈ are worked out from the molar mass of the structure shown. Each block holds one molecule with its values, some of them ahead of it. Active and inactive are the calls of the source. The calls are words filed in the database; no cut-off is given here.

Tests used:
Gamma-secretase = assay: Inhibition of gamma-secretase (unknown origin) expressed in HEK293 cells cotransfected with Notch1-VP16-GAL4 fusion and Gal4 luciferase reporter plasmid incubated for 24 hrs by luciferase reporter gene assay luminescence assay; format: cell-based, Homo sapiens
Cathepsin E = biological target: T1, Cathepsin E (Homo sapiens, UniProt P14091); assay: Inhibition of human cathepsin E isoform 1 (19 to 401 residues) expressed in Escherichia coli using R-C(PT14)KPILFFRLGWR-OH as substrate preincubated for 1 hr followed by substrate addition and measured after 1 hr by fluorescence based assay
T1 sequence (P14091 whole entry): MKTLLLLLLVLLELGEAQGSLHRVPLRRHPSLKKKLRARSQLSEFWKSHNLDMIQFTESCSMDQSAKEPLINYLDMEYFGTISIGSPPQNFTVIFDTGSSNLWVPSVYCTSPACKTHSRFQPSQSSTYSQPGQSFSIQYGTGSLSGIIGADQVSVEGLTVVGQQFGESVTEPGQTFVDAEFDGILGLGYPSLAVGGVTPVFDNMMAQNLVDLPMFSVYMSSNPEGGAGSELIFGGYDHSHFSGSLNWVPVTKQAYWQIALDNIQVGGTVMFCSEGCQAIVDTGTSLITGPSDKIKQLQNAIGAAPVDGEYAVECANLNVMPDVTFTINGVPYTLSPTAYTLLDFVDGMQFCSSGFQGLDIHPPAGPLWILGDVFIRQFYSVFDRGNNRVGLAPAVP

Cathepsin D = Cathepsin D (Homo sapiens, UniProt P07339); assay: Inhibition of human cathepsin D (1 to 412 residues) expressed in baculovirus infected insect cells using R-C(PT14)-KPILFFRLGWR-OH as substrate preincubated for 1 hr followed by substrate addition and measured after 1 hr by fluorescence based assay
Cathepsin D, sequence (P07339 65-162 limits assumed): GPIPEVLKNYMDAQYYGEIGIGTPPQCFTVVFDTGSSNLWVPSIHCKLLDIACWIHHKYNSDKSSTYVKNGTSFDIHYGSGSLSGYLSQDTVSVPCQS
Cathepsin D, sequence (P07339 169-412 limits assumed): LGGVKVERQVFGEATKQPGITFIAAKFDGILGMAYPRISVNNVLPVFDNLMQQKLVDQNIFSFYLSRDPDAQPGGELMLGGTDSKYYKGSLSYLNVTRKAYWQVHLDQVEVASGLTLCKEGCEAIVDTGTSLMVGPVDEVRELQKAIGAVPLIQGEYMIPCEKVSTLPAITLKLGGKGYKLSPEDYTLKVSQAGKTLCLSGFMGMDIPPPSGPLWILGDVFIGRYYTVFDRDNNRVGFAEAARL

[1] = Equilibrium solubility of the compound in DMSO solution at pH 6.8 by saturation shake flask method; format: physicochemical
In short: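 Equilibrium solubility by saturation shake-flask at pH 6.8, starting from DMSO solution.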

Beta-secretase 2 = biological target: T2, Beta-secretase 2 (Homo sapiens, UniProt Q9Y5Z0); assay: Inhibition of human BACE2 (63 to 466 residues) expressed in baculovirus infected insect cells using Ac-C(PT14)EVNLDAEWK-NH2 as substrate preincubated for 1 hr followed by substrate addition and measured after 1 hr by fluorescence based assay
T2 sequence (Q9Y5Z0 whole entry): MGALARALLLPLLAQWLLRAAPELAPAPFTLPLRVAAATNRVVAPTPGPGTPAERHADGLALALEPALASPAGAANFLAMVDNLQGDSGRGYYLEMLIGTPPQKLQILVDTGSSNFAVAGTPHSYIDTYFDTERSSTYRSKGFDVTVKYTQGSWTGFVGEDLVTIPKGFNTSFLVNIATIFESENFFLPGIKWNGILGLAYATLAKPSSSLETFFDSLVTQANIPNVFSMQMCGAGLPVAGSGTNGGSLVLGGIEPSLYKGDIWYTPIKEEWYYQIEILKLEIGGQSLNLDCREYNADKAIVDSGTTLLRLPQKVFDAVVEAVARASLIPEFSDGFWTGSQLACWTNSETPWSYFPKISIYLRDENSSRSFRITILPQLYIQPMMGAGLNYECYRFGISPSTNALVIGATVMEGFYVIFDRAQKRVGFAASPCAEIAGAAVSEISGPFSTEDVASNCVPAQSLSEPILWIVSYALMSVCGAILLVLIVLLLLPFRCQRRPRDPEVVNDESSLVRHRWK

Beta-secretase 1 = Beta-secretase 1 (Homo sapiens, UniProt P56817); assay: Inhibition of human BACE1 (46 to 435 residues) expressed in baculovirus infected insect cells using Ac-C(PT14)EVNLDAEWK-NH2 as substrate preincubated for 1 hr followed by substrate addition and measured after 1 hr by fluorescence based assay
Beta-secretase 1, sequence (P56817 whole entry, the tested form may be a part): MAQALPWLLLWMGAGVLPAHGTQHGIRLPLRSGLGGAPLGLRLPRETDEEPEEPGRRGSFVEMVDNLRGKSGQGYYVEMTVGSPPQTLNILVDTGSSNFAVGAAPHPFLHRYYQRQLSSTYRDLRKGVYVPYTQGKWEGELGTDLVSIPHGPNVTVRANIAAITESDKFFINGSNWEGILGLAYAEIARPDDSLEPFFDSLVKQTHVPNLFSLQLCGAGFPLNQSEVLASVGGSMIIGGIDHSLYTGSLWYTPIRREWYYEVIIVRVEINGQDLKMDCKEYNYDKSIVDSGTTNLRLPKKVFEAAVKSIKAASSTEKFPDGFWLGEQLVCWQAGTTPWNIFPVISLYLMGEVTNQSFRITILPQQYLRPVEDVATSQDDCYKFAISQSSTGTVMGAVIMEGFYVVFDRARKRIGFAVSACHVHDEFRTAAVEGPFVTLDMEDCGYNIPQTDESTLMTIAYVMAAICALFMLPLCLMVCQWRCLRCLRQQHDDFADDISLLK

Renin = biological target: T3, Renin (Homo sapiens, UniProt P00797); assay: Inhibition of human renin (67 to 406 residues) expressed in CHO cells using KHPWHLVIHT-C(PT14)-K as substrate preincubated for 1 hr followed by substrate addition and measured after 1 hr by fluorescence based assay
T3 sequence (P00797 whole entry): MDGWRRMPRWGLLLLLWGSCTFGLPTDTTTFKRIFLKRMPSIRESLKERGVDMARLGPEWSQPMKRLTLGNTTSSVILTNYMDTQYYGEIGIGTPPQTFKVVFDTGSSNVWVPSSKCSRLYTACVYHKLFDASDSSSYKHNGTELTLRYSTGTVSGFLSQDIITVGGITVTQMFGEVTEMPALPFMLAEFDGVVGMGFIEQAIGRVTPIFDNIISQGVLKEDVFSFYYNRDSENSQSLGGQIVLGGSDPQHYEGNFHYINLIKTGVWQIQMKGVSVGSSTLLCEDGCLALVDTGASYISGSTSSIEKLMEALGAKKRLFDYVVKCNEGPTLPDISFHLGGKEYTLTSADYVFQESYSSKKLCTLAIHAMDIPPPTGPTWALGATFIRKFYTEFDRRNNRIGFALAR

[2] = biological target: T4, Signal peptide peptidase-like 2A (Homo sapiens, UniProt Q8TCT8); assay: Inhibition of human SPPL2a expressed in HEK293 cells cotransfected with Gal4 luciferase reporter plasmid and VP16-TNFalpha(1-76)-NTF incubated for 24 hrs by luciferase reporter gene assay based luminescence assay; format: cell-based
T4 sequence (Q8TCT8 whole entry): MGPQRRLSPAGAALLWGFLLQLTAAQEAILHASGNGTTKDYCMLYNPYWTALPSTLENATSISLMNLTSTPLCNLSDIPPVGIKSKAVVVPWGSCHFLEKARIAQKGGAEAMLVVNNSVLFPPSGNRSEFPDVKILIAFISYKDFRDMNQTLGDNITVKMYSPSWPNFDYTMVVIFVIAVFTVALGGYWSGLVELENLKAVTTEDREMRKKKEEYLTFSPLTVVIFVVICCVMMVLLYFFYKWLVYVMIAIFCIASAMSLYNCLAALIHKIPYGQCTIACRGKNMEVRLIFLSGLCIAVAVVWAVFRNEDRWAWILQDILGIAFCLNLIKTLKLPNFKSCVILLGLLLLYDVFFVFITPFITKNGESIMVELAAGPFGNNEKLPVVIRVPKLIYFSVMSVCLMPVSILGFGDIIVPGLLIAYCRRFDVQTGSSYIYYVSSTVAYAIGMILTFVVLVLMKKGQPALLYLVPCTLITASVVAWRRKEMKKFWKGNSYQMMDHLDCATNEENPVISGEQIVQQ

[3] = Lipophilicity, logD of the compound in octanol-buffer at pH 7.4 by shake-flask equilibrium based LC/MS/MS analysis; format: physicochemical
In short: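 log D determined at pH 7.4 by rapid-throughput octanol/buffer 96-well shake-flask equilibration, with LC/MS/MS quantification.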

Mus musculus = assay: In vivo inhibition of SPPL2a in mouse assessed as increase in CD74/p8 NTF accumulation in splenocytes lysates at 100 mg/kg, po administered as single dose and measured after 4 hrs post-dosing by western blot analysis; settings: Lysate

IC50 (Gamma-secretase): 3.7 µM
SMILES: CC(C)(C)c1cccc(S(=O)(=O)N(C[C@H](O)[C@@H](N)c2ccccc2)C2CCC2)c1

IC50 (Gamma-secretase): 4.8 µM | IC50 (Cathepsin E): > 100 µM | IC50 (Cathepsin D): > 100 µM | solubility [1]: 0.034 mg/mL (≈ 78.8 µM) | IC50 (Beta-secretase 2): > 100 µM | IC50 (Beta-secretase 1): > 100 µM | IC50 (Renin): > 100 µM
SMILES: CC(C)CN(C[C@H](O)[C@@H](N)c1ccccc1)S(=O)(=O)c1ccc(Cl)c(Cl)c1

IC50 (Gamma-secretase): 1.8 µM
SMILES: CC1(C)CCC(C)(C)c2cc(S(=O)(=O)N(C[C@H](O)[C@@H](N)c3ccccc3)C3CCC3)ccc21

IC50 (Gamma-secretase): > 10 µM
SMILES: N[C@@H](c1ccccc1)[C@@H](O)CN(C1CCC1)S(=O)(=O)c1ccc2scnc2c1

IC50 [2]: 4.3 µM | solubility [1]: < 0.002 mg/mL | logD [3]: > 4.6
SMILES: CC(C)CN(C[C@H](O)[C@H](Cc1ccccc1)NC(=O)OCc1ccccc1)S(=O)(=O)c1ccc(Cl)c(Cl)c1

IC50 (Gamma-secretase): > 10 µM
SMILES: CC(C)(O)CN(C[C@H](O)[C@@H](N)c1ccccc1)S(=O)(=O)c1ccc(Cl)c(Cl)c1

IC50 (Gamma-secretase): 2.1 µM
SMILES: N[C@@H](c1ccccc1)[C@@H](O)CN(C1CCCCCC1)S(=O)(=O)c1ccc(Cl)c(Cl)c1

IC50 [2]: 0.86 µM | solubility [1]: < 0.002 mg/mL | logD [3]: 3.1
SMILES: CC(C)CN(C[C@H](O)[C@@H](N)Cc1ccccc1)S(=O)(=O)c1ccc(Cl)c(Cl)c1

SMILES: C[C@H](NC(=O)[C@@H](O)c1cc(F)cc(F)c1)C(=O)N[C@@H]1C(=O)N(C)c2ccccc2-c2ccccc21
inhibition (Mus musculus): Active

IC50 (Gamma-secretase): 3.7 µM
SMILES: CC(C)(C)c1ccc(S(=O)(=O)N(C[C@H](O)[C@@H](N)c2ccccc2)C2CCC2)cc1

IC50 (Gamma-secretase): 5.9 µM
SMILES: CC(C)ON(C[C@H](O)[C@@H](N)c1ccccc1)S(=O)(=O)c1ccc(Cl)c(Cl)c1

IC50 (Gamma-secretase): > 10 µM
SMILES: N[C@@H](c1ccccc1)[C@@H](O)CN(C1COC1)S(=O)(=O)c1ccc(Cl)c(Cl)c1

IC50 (Gamma-secretase): 5.1 µM
SMILES: N[C@@H](c1ccccc1)[C@@H](O)CN(C1CCC1)S(=O)(=O)c1ccc(Cl)c(Cl)c1

IC50 (Gamma-secretase): 6.4 µM
SMILES: CC1(N(C[C@H](O)[C@@H](N)c2ccccc2)S(=O)(=O)c2ccc(Cl)c(Cl)c2)CCC1

IC50 (Gamma-secretase): 3.4 µM
SMILES: N[C@@H](c1ccccc1)[C@@H](O)CN(Cc1ccccc1)S(=O)(=O)c1ccc(Cl)c(Cl)c1
